Results on one substance are retold here after publication PMC4207575 (International Journal of Nanomedicine, 2014).

Details of this data set: species or system Kunming mice. Conditions: mouse, in vivo, iv, 5 mg/kg. The method in brief:
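Kunming mice (10 weeks, 18–22 g), two groups of six; free or nanoparticle-loaded peptide at matched peptide dose by tail-vein injection. Tail-vein blood (20 μL) drawn at intervals into heparinized micropipettes and mixed with PBS; residue taken up in 50% acetonitrile/0.1% TFA. C18 HPLC at 40°C, water/acetonitrile (0.1% TFA) gradient, 280 nm, thymopentin internal standard; plasma calibration 0.195313–25 μg/mL, 1/x2 weighting. Noncompartmental analysis; mean ± SD.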

No end group written: not given here.

What is called AUC(0-t) is exposure summed from dosing to a finite time, without extrapolation to infinity. Higher therefore signals more exposure. Broadly, the clearance is a measure of how efficiently the substance is removed, as volume per time. A low value points to a low capacity for elimination. By half-life is commonly meant the time in which the quantity being followed falls by half. For “HSDAVFTDNYTRLRKQVAAKKYLQSIKNKRY-NH2 (C-terminus assumed) [BAY 55-9837]”, the AUC(0-t) was found to be 2680 ± 160 ng·h/mL, the clearance was 0.733 mL/min and the half-life was 19.2 ± 3.6 min.
